Measured values published in ChEMBL document CHEMBL3751740, “New MKLP-2 inhibitors in the paprotrain series: Design, synthesis and biological evaluations” (Bioorg Med Chem, 2016).

Columns and labels:
[1] = molecular target: T1, Chromosome-associated kinesin KIF4A (Homo sapiens) (UniProt O95239); assay: Inhibition of porcine brain microtubule-stimulated human recombinant GST-tagged Kif4A ATPase activity at 1 mM by microplate reader in presence of Mg2+ ATP relative to control
T1 sequence (whole entry): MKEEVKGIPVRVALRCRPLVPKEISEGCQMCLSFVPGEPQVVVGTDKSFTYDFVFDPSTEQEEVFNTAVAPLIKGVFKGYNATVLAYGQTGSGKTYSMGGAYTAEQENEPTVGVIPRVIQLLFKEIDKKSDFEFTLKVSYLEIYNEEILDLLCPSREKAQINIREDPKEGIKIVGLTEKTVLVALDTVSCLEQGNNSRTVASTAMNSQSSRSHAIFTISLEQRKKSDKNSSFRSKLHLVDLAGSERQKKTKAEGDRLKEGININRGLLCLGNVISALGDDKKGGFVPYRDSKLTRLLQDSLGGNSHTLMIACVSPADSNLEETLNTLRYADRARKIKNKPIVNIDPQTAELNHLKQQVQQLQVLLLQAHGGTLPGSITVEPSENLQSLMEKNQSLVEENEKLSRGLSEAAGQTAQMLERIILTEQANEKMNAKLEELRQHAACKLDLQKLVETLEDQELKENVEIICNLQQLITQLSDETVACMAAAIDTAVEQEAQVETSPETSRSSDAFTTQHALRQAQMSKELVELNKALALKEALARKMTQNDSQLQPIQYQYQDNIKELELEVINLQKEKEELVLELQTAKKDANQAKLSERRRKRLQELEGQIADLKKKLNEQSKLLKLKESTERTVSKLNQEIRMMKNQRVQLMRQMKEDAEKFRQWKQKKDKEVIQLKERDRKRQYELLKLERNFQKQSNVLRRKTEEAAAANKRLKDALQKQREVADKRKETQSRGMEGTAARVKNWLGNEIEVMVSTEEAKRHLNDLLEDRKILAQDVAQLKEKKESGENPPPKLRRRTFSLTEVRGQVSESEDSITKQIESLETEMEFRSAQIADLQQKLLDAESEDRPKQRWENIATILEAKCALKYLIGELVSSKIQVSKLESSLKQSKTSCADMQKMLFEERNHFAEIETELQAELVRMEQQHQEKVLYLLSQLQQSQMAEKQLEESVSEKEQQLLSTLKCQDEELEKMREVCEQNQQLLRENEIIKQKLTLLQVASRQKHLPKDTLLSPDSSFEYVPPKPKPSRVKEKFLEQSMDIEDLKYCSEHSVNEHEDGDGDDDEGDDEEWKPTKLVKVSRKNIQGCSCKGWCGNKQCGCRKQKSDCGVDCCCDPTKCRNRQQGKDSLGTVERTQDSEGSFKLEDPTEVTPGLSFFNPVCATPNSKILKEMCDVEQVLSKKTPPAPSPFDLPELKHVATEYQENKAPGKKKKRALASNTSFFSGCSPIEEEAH
Procedure, shortened: (§1)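 Motor domain at 15 µM final, in 7.5 mM PIPES-NaOH pH 7.0 with […], 10 µM Taxol, ELIPA 1 and 2 reagents and 1.25 mg/mL microtubules. AMP-PNP, a slowly hydrolysable ATP analog and general ATPase inhibitor, tested at 1 mM. Reaction started with 1 mM Mg2+ATP at 22 °C and read kinetically at 360 nm. Run in triplicate.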

[2] = molecular target: T2, Kinesin-like protein KIF11 (Homo sapiens) (UniProt P52732); assay: Inhibition of porcine brain microtubule-stimulated human recombinant GST-tagged Eg5 ATPase activity at 1 mM by microplate reader in presence of Mg2+ ATP relative to control; procedure, shortened: as §1
T2 sequence (whole entry): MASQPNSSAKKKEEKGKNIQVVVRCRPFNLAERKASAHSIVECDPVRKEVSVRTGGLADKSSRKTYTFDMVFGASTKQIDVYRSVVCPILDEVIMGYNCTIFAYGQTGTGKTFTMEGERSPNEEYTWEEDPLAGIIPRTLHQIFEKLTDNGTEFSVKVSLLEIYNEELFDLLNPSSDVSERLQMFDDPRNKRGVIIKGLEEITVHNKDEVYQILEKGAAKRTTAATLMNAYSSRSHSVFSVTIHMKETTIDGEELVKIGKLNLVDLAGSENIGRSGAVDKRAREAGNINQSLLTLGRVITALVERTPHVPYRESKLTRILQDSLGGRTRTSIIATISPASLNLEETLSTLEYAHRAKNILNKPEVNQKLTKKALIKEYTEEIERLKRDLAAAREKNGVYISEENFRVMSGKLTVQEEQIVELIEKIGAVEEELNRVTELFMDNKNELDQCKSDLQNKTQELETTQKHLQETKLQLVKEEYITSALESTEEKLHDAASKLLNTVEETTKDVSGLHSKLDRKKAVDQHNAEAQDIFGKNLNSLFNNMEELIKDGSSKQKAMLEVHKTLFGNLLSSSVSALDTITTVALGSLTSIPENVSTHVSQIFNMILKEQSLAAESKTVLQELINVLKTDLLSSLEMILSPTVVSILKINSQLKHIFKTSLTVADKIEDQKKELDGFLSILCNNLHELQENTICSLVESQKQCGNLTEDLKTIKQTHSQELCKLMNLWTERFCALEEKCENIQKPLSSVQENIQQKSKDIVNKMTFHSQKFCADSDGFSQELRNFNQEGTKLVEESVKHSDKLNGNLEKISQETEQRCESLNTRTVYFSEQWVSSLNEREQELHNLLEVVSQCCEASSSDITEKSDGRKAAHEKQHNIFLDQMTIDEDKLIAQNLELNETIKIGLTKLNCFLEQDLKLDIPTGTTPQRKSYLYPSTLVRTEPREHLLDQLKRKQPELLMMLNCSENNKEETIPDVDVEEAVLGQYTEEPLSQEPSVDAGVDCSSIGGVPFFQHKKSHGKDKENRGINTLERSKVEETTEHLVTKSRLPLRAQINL

[3] = system: K562; assay: Growth inhibition of human K562 cells incubated for 4 days by WST-1 assay; type: functional; conditions: K562, 96 h
Procedure, shortened: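 Cells were kept at 37 °C under 5% CO2 and plated on day 0 at 500–5000 cells/well. On day 1 they received ten concentrations from 0.0025 to 50 µM (final), in triplicate. On day 4 WST-1 was added, followed by 30 min–4 h incubation and absorbance at 450 nm. GI50 is the concentration killing 50% of cells.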

SMILES	inhibition [1]	inhibition [2]	GI50 [3]
Nc1ncnc2c1ncn2[C@@H]1O[C@H](COP(=O)(O)OP(=O)(O)NP(=O)(O)O)[C@@H](O)[C@H]1O	> 30%	> 30%	–
COc1ccc2[nH]cc(/C(C#N)=C/c3cccnc3)c2c1	–	–	4 µM
